ChEMBL document CHEMBL3352121, “Modulation of Activity Profiles for Largazole-Based HDAC Inhibitors through Alteration of Prodrug Properties” (ACS Med Chem Lett, 2014)
The source made the active and inactive calls. The rule behind the calls is not given here.

How the values were obtained:
[1] = tested on: HCT-116; test: In vivo inhibition of HDAC in tumor of human HCT116 cells xenografted nu/nu mouse assessed as increase in histone hyperacetylation at 50 mg/kg, ip after 4 to 24 hrs by immunoblotting method; type: functional, organism-based; parameters: dose 50 mg/kg
How it was run: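 HCT116 xenograft mice were dosed intraperitoneally at 10 or 50 mg/kg. Tumors were excised after 4, 12 and 24 h, n = 2. Histone hyperacetylation in tumor tissue was assessed by immunoblotting.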

[2] = tested on: HCT-116; test: In vivo inhibition of HDAC in tumor of human HCT116 cells xenografted nu/nu mouse assessed as increase in histone hyperacetylation at 50 mg/kg, ip after 12 hrs by immunoblotting method; type: functional, organism-based; parameters: dose 50 mg/kg
How it was run: (§1)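 Mice bearing HCT116 xenografts were dosed intraperitoneally at 10 or 50 mg/kg, or orally at 50 mg/kg. Tumors were excised at 4, 12 and 24 h. Histone hyperacetylation in the tumors was assessed by immunoblot, n = 2.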

[3] = tested on: HCT-116; test: In vivo inhibition of HDAC in tumor of human HCT116 cells xenografted nu/nu mouse assessed as increase in histone hyperacetylation at 50 mg/kg, po after 4 to 12 hrs by immunoblotting method; type: functional, organism-based; parameters: dose 50 mg/kg; how it was run: as §1
[4] = tested on: Serum; test: Drug metabolism in mouse serum assessed as largazole thiol formation after 0.25 to 1440 mins by HPLC-MS method; type: ADME, cell-free

Drug metabolism [4]: metabolite_notdetected
Compound: CC(C)[C@@H]1NC(=O)[C@]2(C)CSC(=N2)c2csc(n2)CNC(=O)C[C@@H](/C=C/CCSSCC/C=C/[C@@H]2CC(=O)NCc3nc(cs3)C3=N[C@@](C)(CS3)C(=O)N[C@@H](C(C)C)C(=O)O2)OC1=O
inhibition [1]: Active
inhibition [2]: inactive
inhibition [3]: inactive
